Our source for the EC50, IC50 and Selectivity ratio values is ChEMBL document CHEMBL1124868, “Synthesis and anti-HIV-1 activity of 2'-"up"-fluoro analogues of active anti-AIDS nucleosides 3'-azido-3'-deoxythymidine (AZT) and 2',3'-dideoxycytidine (DDC)” (J Med Chem, 1990).

Several values for one entry are separate records, joined by “and”; a condition that tells them apart may be missing. Identical values can stand only once.

Test [1] relates to MT4. The test can be described thus: AntiHIV-1 activity measured in MT-4 cells at 5 to 6 different concentrations, using the P24 antigen enzyme-linked immunosorbent assay (ELISA). Format: functional, cell-based. Conditions: Homo sapiens. The method in brief: (§1)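 MT4 cells infected with HIV-1 at 200 TCID50 per 10^6 cells, adsorbed 1 h at 37 °C, 5% CO2, washed, resuspended at 10^6 cells/3 mL. Compounds added immediately at five to six concentrations. After 5 days at 37 °C, cell-free supernatant assayed for P24 core antigen by ELISA kit or for RT activity. EC50 from median-effect plot analysis against untreated infected controls.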
Background: ELISA stands for enzyme-linked immunosorbent assay.

The test system of test [2] is MT4. The test can be described thus: AntiHIV-1 activity measured in MT-4 cells at 5 to 6 different concentrations, using the reverse transcriptase (RT) assay. Type of test: functional, cell-based. Conditions: Homo sapiens. The gist of the method: as §1
The subject of a further test is HL-60. The test can be described thus: Cytotoxicity was tested in HL60 cells by the trypan blue exclusion assay. Type of test: functional, cell-based. Conditions: Homo sapiens. The method in brief: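 HL60 cells exposed to at least five compound concentrations plus no-drug control, in duplicate in 96-well plates. Growth inhibition counted by trypan blue exclusion on a hemocytometer. IC50 derived by median-effect plot analysis.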

Test [3] can be described thus: Selectivity ratio to IC50 of HL60 cells and EC50, anti-HIV activity of MT-4 cells. Format: functional, HL-60. The gist of the method: (§2)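 Selectivity ratio is the cytotoxic IC50 (MT4 or HL60 cells, […]) divided by the anti-HIV-1 EC50 from P24 ELISA or RT assay in infected MT4 cells.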
Test [4] can be described thus: Selectivity ratio to IC50 of MT4 cells and EC50, anti-HIV activity of MT-4 cells. Type of test: functional. The gist of the method:
as §2

Test [5] relates to MT4. Kind of test: Cytotoxicity was tested in MT-4 cells by the XTT-microculture tetrazolium assay. Type of test: functional, cell-based. Conditions: Homo sapiens. The gist of the method: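 MT4 cells exposed in duplicate in 96-well plates to at least five concentrations for 4 days. PMS-XTT (0.075 mM PMS with 1 mg/mL XTT in serum-free medium) added, then 6 h at 37 °C before reading. IC50 derived by median-effect plot analysis.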

For the molecule `Cc1cn([C@@H]2O[C@H](CO)[C@@H](N=[N+]=[N-])[C@H]2F)c(=O)[nH]c1=O`, the EC50 in the test on MT4 [1] worked out at 168 µM; in the test on MT4 [2], 103 µM. Moreover, in the test with HL-60, it took 440 µM to reach half-maximal inhibition (IC50). The Selectivity ratio was 2.62 and 4.27 in test [3]; 1.26 and 2.06 in test [4].
For `Nc1ccn([C@@H]2O[C@H](CO)C[C@@H]2F)c(=O)n1`, the EC50 turned out to be 2.66 µM in the test with MT4 [1] and 2.54 µM in the test with MT4 [2]. The IC50 was 707 µM with HL-60 and 1480 µM in the test with MT4 [5]. Moreover, the Selectivity ratio was 266 and 278 in test [3]; 328 and 343 in test [4].
As for `Nc1ccn([C@H]2CC[C@@H](CO)O2)c(=O)n1` [ZALCITABINE], the concentration for a half-maximal effect (EC50) with MT4 [1] amounted to 0.236 µM; in the test on MT4 [2] it was 0.24 µM. Moreover, the IC50 with HL-60 stood at 100 µM. Besides, the Selectivity ratio in test [3] was 424 and 417; in test [4], 1326 and 1304.
Consider `Cc1cn([C@H]2C[C@H](N=[N+]=[N-])[C@@H](CO)O2)c(=O)[nH]c1=O` [ZIDOVUDINE], for which the EC50 with MT4 [1] turned out to be 0.006 µM; with MT4 [2], 0.0045 µM. In addition, in the test with HL-60, half-maximal inhibition (IC50) was put at 96 µM. The Selectivity ratio is 16000 and 21333 in test [3]; 8833 and 11778 in test [4].

The term EC50 denotes the midpoint of the concentration-response curve. Read a high EC50 as lower potency in that assay. Broadly, the IC50 is the concentration at which inhibition is half-maximal. Read a high IC50 as lower potency.
